In ChEMBL document CHEMBL1136761 (J Med Chem, 2003):

Tests used:
[1] = biological target: T1, Sodium-dependent serotonin transporter (Rattus norvegicus, UniProt P31652); test: Affinity at rat serotonin transporter using [125I]RTI-55 displacement.
In short: (§1)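 Binding was measured by competition against [125I]RTI-55 at DAT and SERT, and affinities were reported as Ki values. The selectivity ratio is SERT Ki divided by DAT Ki. Other conditions follow a cited earlier method.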

[2] = biological target: Monoamine transporters; serotonin & dopamine (Rattus norvegicus) (UniProt P31652+P23977); test: Ratio between affinities at the rat dopamine and serotonin transporters.; type: protein assay; in short: as §1
[3] = biological target: T2, Sodium-dependent dopamine transporter (Rattus norvegicus, UniProt P23977); test: Affinity at rat dopamine transporter using [125I]RTI-55 displacement.; in short: as §1
[4] = Ratio between the inhibition of norepinephrine and dopamine uptake.
[5] = Ratio between the inhibition of serotonin and dopamine uptake.
[6] = biological target: T1, Sodium-dependent serotonin transporter; test: Inhibition of [3H]5-HT uptake at the rat serotonin transporter.
[7] = biological target: T2, Sodium-dependent dopamine transporter; test: Inhibition of [3H]dopamine uptake via rat dopamine transporter.
[8] = biological target: Norepinephrine transporter (Rattus norvegicus, UniProt Q9WTR4); test: Inhibition of [3H]norepinephrine uptake at the rat norepinephrine transporter.
Sequence of Norepinephrine transporter (Q9WTR4 whole entry): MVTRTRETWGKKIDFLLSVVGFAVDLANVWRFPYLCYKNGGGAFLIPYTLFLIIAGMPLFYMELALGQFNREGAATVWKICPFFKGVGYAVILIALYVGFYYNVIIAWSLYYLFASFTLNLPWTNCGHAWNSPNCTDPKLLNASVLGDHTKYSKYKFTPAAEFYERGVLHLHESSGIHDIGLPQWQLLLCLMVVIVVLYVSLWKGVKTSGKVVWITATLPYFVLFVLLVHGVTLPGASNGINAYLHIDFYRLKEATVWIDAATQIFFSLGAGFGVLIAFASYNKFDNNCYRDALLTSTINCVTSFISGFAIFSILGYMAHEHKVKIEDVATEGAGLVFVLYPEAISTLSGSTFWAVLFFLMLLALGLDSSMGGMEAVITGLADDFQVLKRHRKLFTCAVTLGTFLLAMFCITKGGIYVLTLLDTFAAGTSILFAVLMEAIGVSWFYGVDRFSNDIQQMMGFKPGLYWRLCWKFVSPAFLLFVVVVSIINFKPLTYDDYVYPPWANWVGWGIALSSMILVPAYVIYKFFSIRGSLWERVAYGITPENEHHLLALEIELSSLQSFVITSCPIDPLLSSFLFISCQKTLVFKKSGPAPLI

T2 sequence (P23977 whole entry): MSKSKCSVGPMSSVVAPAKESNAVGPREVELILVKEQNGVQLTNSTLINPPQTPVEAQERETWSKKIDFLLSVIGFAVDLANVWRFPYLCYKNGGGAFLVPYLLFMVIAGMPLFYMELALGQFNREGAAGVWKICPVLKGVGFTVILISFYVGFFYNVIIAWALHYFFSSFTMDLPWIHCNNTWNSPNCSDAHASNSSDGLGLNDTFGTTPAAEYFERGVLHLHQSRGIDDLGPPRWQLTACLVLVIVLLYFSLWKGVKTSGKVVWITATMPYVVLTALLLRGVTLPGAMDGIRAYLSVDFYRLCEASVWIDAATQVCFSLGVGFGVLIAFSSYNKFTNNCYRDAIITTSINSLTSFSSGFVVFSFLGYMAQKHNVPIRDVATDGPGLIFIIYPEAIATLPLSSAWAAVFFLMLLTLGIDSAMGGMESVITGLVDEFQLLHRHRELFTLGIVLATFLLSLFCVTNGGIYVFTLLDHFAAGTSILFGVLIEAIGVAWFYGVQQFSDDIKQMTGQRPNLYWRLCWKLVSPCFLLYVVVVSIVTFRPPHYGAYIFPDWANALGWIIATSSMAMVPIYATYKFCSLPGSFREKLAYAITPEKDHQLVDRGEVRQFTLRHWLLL
Sequence of Monoamine transporters; serotonin & dopamine (Rattus norvegicus) (P23977 whole entry, looked up): as the sequence (P23977 whole entry) above
Sequence of Monoamine transporters; serotonin & dopamine (Rattus norvegicus) (P31652 whole entry, looked up): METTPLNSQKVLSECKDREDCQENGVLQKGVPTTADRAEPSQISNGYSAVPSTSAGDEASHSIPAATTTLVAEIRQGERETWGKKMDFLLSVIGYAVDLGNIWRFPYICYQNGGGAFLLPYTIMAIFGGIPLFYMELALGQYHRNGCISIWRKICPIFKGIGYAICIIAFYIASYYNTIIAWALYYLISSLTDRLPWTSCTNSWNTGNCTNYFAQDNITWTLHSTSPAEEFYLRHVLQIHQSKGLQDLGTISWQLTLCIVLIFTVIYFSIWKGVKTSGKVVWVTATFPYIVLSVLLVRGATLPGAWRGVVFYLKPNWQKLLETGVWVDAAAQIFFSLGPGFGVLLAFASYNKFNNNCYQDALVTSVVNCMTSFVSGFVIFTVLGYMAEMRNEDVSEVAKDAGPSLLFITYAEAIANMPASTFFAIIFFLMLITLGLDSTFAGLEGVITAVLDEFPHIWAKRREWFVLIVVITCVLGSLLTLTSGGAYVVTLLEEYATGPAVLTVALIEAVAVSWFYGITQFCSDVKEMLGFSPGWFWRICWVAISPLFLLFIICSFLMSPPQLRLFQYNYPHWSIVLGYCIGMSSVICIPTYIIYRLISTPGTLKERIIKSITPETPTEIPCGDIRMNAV
T1 sequence (P31652 whole entry): as the sequence (P31652 whole entry, looked up) above

SMILES	Ki [1]	Ratio [2]	Ki [3]	Ratio [4]	Ratio [5]	Ki [6]	Ki [7]	Ki [8]
Fc1ccc(C(OCCC2CCN(Cc3ccc(Br)cc3)CC2)c2ccc(F)cc2)cc1	199 nM	181	1.1 nM	–	–	–	–	–
Ic1ccc(CN2CCC(CCOC(c3ccccc3)c3ccccc3)CC2)cc1	457 nM	63	7.2 nM	93	500	2570 nM	5.1 nM	479 nM
FC(F)(F)c1ccc(CN2CCC(CCOC(c3ccccc3)c3ccccc3)CC2)cc1	2270 nM	648	3.5 nM	–	–	–	–	–
O=[N+]([O-])c1ccc(CN2CCC(CCOC(c3ccccc3)c3ccccc3)CC2)cc1	2150 nM	859	2.5 nM	–	–	3580 nM	2.7 nM	208 nM
Fc1ccc(CN2CCC(CCOC(c3ccccc3)c3ccccc3)CC2)cc1	902 nM	177	5.1 nM	–	–	–	–	–
N#Cc1ccc(CN2CCC(CCOC(c3ccc(F)cc3)c3ccc(F)cc3)CC2)cc1	606 nM	505	1.2 nM	–	–	–	–	–
Fc1ccc(C(OCCC2CCN(Cc3ccc4ccccc4c3)CC2)c2ccc(F)cc2)cc1	88 nM	–	0.7 nM	–	–	227 nM	7.2 nM	93 nM
O=[N+]([O-])c1ccc(CN2CCC(CCOC(c3ccc(F)cc3)c3ccc(F)cc3)CC2)cc1	387 nM	323	1.2 nM	–	–	1560 nM	6.9 nM	231 nM
Fc1ccc(C(OCCC2CCN(Cc3ccc(C(F)(F)F)cc3)CC2)c2ccc(F)cc2)cc1	442 nM	402	1.1 nM	–	–	–	–	–
Brc1ccc(CN2CCC(CCOC(c3ccccc3)c3ccccc3)CC2)cc1	988 nM	154	6.4 nM	–	–	1320 nM	5.3 nM	534 nM
Clc1ccc(CN2CCC(CCOC(c3ccccc3)c3ccccc3)CC2)cc1	531 nM	140	3.8 nM	–	–	–	–	–
COc1ccccc1CN1CCC(CCOC(c2ccc(F)cc2)c2ccc(F)cc2)CC1	248 nM	4	63 nM	–	–	–	–	–
COc1cccc(CN2CCC(CCOC(c3ccc(F)cc3)c3ccc(F)cc3)CC2)c1	161 nM	12	13.3 nM	–	–	–	–	–
Fc1ccc(C(OCCC2CCN(Cc3ccc(Cl)cc3)CC2)c2ccc(F)cc2)cc1	238 nM	198	1.2 nM	–	–	–	–	–
N#Cc1ccc(CN2CCC(CCOC(c3ccccc3)c3ccccc3)CC2)cc1	2230 nM	390	5.7 nM	–	–	–	–	–
Cc1ccc(CN2CCC(CCOC(c3ccc(F)cc3)c3ccc(F)cc3)CC2)cc1	239 nM	42	5.7 nM	–	–	–	–	–
COc1ccc(CN2CCC(CCOC(c3ccc(F)cc3)c3ccc(F)cc3)CC2)cc1	266 nM	34	7.9 nM	–	–	–	–	–
Fc1ccc(C(OCCC2CCN(Cc3ccc(I)cc3)CC2)c2ccc(F)cc2)cc1	205 nM	98	2.1 nM	–	–	1020 nM	13.6 nM	546 nM
Fc1ccc(CN2CCC(CCOC(c3ccc(F)cc3)c3ccc(F)cc3)CC2)cc1	245 nM	107	2.3 nM	–	–	601 nM	3.8 nM	639 nM
Fc1ccc(C(OCCC2CCN(Cc3cccc4ccccc34)CC2)c2ccc(F)cc2)cc1	370 nM	23	16 nM	–	–	–	–	–
Fc1ccc(C(OCCC2CCN(Cc3ccccc3)CC2)c2ccc(F)cc2)cc1	171 nM	17	9.9 nM	–	–	–	–	–
